The results in this text go back to ChEMBL document CHEMBL5107962, “Covalent sortase A inhibitor ML346 prevents Staphylococcus aureus infection of Galleria mellonella” (RSC Med Chem, 2022).

For one data set, the system named is Escherichia coli. Kind of data set: Antibacterial activity against Escherichia coli AB1157 assessed as inhibition of bacterial growth incubated for 16 to 18 hrs. The format is functional. The settings on record: time 16-18 hrs. In a few lines:
(§1)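 Broth microdilution: S. aureus in TSB, E. coli in LB. Overnight cultures diluted 1:1000, grown at 37 °C to A600 0.6, then diluted 1:400 into two-fold compound dilutions. Incubated 16–18 h at 37 °C without shaking. MIC taken as the lowest concentration with no visible growth. Two independent experiments.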

In data set [1] the target is T1, Sortase A (Staphylococcus aureus, UniProt Q9S446). Kind of data set: Inhibition of recombinant Staphylococcus aureus sortase A deltaN24 transpeptidation expressed in Escherichia coli BL21 (DE3) cells using Abz-LPATG-Dnp as substrate preincubated for 20 mins followed by substrate addition and measured every 1 min for 15 mins by FRET assay. In a few lines:
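His-tagged enzyme purified by Ni-NTA and gel filtration. 1 µM SrtA preincubated with compound (0.05–50 µM) for 20 min at room temperature in 50 mM Tris-HCl pH 7.5, 150 mM NaCl, 5 mM CaCl2. Reaction started with 10 µM Abz-LPATG-Dnp, read at ex 309/em 420 nm. IC50 from a sigmoidal dose–response fit; triplicates, two experiments.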

The target of data set [2] is T1, Sortase A. Nature of the data set: Irreversible inhibition of recombinant Staphylococcus aureus sortase A deltaN24 expressed in Escherichia coli BL21(DE3) cells using Abz-LPATG-Dnp as substrate preincubated for 20 mins followed by substrate addition and measured every 1 min for 15 mins by FRET-based assay. A digest of the protocol:
(§2)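 SaSrtAΔN24 preincubated with compound for 10, 20, 40 or 60 min before FRET IC50 determination with Abz-LPATG-Dnp in Tris pH 7.5, NaCl, CaCl2 buffer.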

The nature of data set [3]: Irreversible inhibition of recombinant Streptococcus pyogenes sortase A deltaN81 expressed in Escherichia coli BL21(DE3) cells using Abz-LPATG-Dnp as substrate preincubated for 10 mins followed by substrate addition and measured every 1 min for 15 mins by FRET-based assay.
Data set [4] in a line: Irreversible inhibition of recombinant Streptococcus pyogenes sortase A deltaN81 expressed in Escherichia coli BL21(DE3) cells using Abz-LPATG-Dnp as substrate preincubated for 20 mins followed by substrate addition and measured every 1 min for 15 mins by FRET-based assay.
Data set [5] deals with Sortase A (Staphylococcus aureus), Q9S446 [UNDEFINED MUTATION]. Kind of data set: Irreversible inhibition of recombinant Staphylococcus aureus sortase A deltaN24 expressed in Escherichia coli BL21(DE3) cells assessed as thermal stabilization by measuring change in melting temperature incubated for 15 mins by Nano DSF assay. A digest of the protocol: (§3)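 40 µg SaSrtAΔN24 (wild type or C184A) in 100 µL 50 mM Tris-HCl pH 9.0, 150 mM NaCl, 5 mM CaCl2 incubated with compound for 15 min at room temperature, then centrifuged. Label-free nanoDSF read at 330/350 nm while ramping 30–90 °C at 2 °C per min. Tm taken from the first derivative of the ratio.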

Data set [6] in a line: Toxicity in Galleria mellonella larvae assessed as survivability measured after 120 hrs. In a few lines: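 G. mellonella larvae (2-2.5 cm, creamy), starved 24 h, injected with 10 µL compound in vehicle (5% DMSO, 20% PEG300, 75% PBS with 6.6% solutol HS-15). Kept at 37 °C; survival and appearance recorded over 120 h with photography. Three independent experiments.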
The subject of data set [7] is Staphylococcus aureus. Kind of data set: Antibiofilm activity against wild type Staphylococcus aureus Newman assessed as reduction in biofilm biomass at 25 to 200 uM incubated for 18 hrs by crystal violet staining based microplate reader analysis. As to conditions: dose 25-200 µM. The format is functional, organism-based. A digest of the protocol: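 S. aureus overnight culture diluted 1:1000 in TSB with inhibitor, grown static at 37 °C for 18 h. Wells rinsed with PBS, fixed with methanol 10 min, stained with 0.1% crystal violet 15 min. Stain dissolved in 33% acetic acid and A600 read. Three independent experiments, mean ± SEM.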

Data set [8] addresses T1, Sortase A. Nature of the data set: Irreversible inhibition of recombinant Staphylococcus aureus sortase A deltaN24 expressed in Escherichia coli BL21(DE3) cells using Abz-LPATG-Dnp as substrate preincubated for 40 mins followed by substrate addition and measured every 1 min for 15 mins by FRET-based assay. In a few lines:
as §2

A short description of data set [9]: Selectivity ratio of Kinact for irreversible inhibition of recombinant Staphylococcus aureus sortase A deltaN24 expressed in Escherichia coli BL21(DE3) cells to Kinact for irreversible inhibition of recombinant Streptococcus pyogenes sortase A deltaN81 expressed in Escherichia coli BL21(DE3) cells.
The next data set has as its target Cathepsin B (Homo sapiens, UniProt P07858). Nature of the data set: Inhibition of cathepsin B (unknown origin) using Cbz-Phe-Arg-AMC as substrate at 20 uM preincubated for 5 mins followed by substrate addition and measured after 10 mins by fluorometric assay. As to conditions: time 15.0 min. A digest of the protocol:
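Cbz-Phe-Arg-AMC added (40 µM for B, 80 µM for L) and fluorescence read at ex 380/em 460 nm over 10 min. E64 at 6.25 nM as control. Triplicates, two experiments.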

Data set [10] deals with Staphylococcus aureus. Kind of data set: […] activity against compound pretreated wild type Staphylococcus aureus Newman infected in Galleria mellonella larvae assessed as pathogenicity by measuring melanization after 24 hrs of bacterial injection. The format is functional, organism-based. In a few lines:
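S. aureus diluted 1:1000 with or without compound and grown to A600 1.0. 10 µL of a 1 × 10^7 CFU mL-1 PBS suspension injected into the last proleg of starved larvae, held at 37 °C. Larvae chilled on ice and photographed at 24 h to score melanization. ΔsrtA strain used as control.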

For data set [11], the system named is Staphylococcus aureus. Nature of the data set: Antibacterial activity against Staphylococcus aureus Newman assessed as inhibition of bacterial growth incubated for 16 to 18 hrs. The format is functional. As to conditions: time 16-18 hrs. A digest of the protocol:
as §1

The test system of data set [12] is Staphylococcus aureus. Nature of the data set: Anti-virulence activity against Staphylococcus aureus USA300 assessed as decrease in SpA display on cell envelope by Western blot analysis. The format is functional, organism-based. As to conditions: dose 25-200 µM, DDE = dose-dependent effect. A digest of the protocol:
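S. aureus overnight culture diluted 1:1000 in TSB and grown with inhibitor until A600 3.0. Washed cells treated with 10 µg mL-1 lysostaphin in PBS for 15 min at 37 °C. Supernatant (cell-wall anchored proteins) run on SDS-PAGE and immunoblotted for SpA, with ClpP as loading control. Three independent experiments.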

For data set [13], the target named is T1, Sortase A. Nature of the data set: Irreversible inhibition of recombinant Staphylococcus aureus sortase A deltaN24 expressed in Escherichia coli BL21(DE3) cells using Abz-LPATG-Dnp as substrate preincubated for 60 mins followed by substrate addition and measured every 1 min for 15 mins by FRET-based assay. A digest of the protocol: as §2
The nature of data set [14]: Irreversible inhibition of recombinant Streptococcus pyogenes sortase A deltaN81 expressed in Escherichia coli BL21(DE3) cells using Abz-LPATG-Dnp as substrate preincubated for 60 mins followed by substrate addition and measured every 1 min for 15 mins by FRET-based assay.
Data set [15] relates to Staphylococcus aureus. Kind of data set: Irreversible inhibition of recombinant Staphylococcus aureus sortase A deltaN24 C184A mutant expressed in Escherichia coli BL21(DE3) cells assessed as thermal stabilization by measuring change in melting temperature incubated for 15 mins by Nano DSF assay. A digest of the protocol:
as §3

Calls of active or inactive are those of the source. The rule behind the calls is not given here.

Turning to `COc1ccc(/C=C/C=C2C(=O)NC(=O)NC2=O)cc1`, the MIC in the data set with Escherichia coli and in the data set with Staphylococcus aureus [11] was over 512 µg/mL each time. In addition, the IC50 on Sortase A [1] is 370 nM; at Sortase A [2] it was 500 nM; in [3], 3700 nM; in data set [4], 2300 nM; on Sortase A [8] it was 400 nM; on Sortase A [13], 300 nM. In addition, the IC50 in [14] was 700 nM. Further, the ΔTm in [5] is 4.1 °C; with Staphylococcus aureus [15] it was -0.1 °C. Further, the Activity result in [6] was “Non-Toxic”; with Staphylococcus aureus [12], “Dde”. Further, the outcome in the data set on Staphylococcus aureus [7] and in the data set on Staphylococcus aureus [10] was Active. Further, in data set [9], the Ratio was 4. Besides, the inhibition result at Cathepsin B was “Active”.
